Data from ChEMBL document CHEMBL3525971 (Drug Metab Dispos, 2011).

How the values were obtained:
[1] = Cmax in castrated pig bile at 0.8 mg/kg administered as intrajejunal dose by UPLC-tandem mass spectrometry; assay type: ADME, organism-based, Sus scrofa; design: dose 0.8 mg/kg; details: male
[2] = Drug excretion in castrated pig urine assessed as fraction of the dose excreted at 0.8 mg/kg administered as intrajejunal dose 20 mins after ketoconazole administration measured during 6 hrs sampling by UPLC-tandem mass spectrometry; assay type: ADME, organism-based, Sus scrofa; design: dose 0.8 mg/kg; details: male, read-out: Drug excretion
[3] = AUC (0 to 6 hrs) in castrated pig bile at 0.8 mg/kg administered as intrajejunal dose by UPLC-tandem mass spectrometry; assay type: ADME, organism-based, Sus scrofa; design: time < 6 hr, dose 0.8 mg/kg; details: male
[4] = AUC (0 to 6 hrs) in castrated pig bile at 0.8 mg/kg administered as intrajejunal dose 20 mins after ketoconazole administration by UPLC-tandem mass spectrometry; assay type: ADME, organism-based, Sus scrofa; design: time < 6 hr, route […], dose 0.8 mg/kg; details: male
[5] = Ratio of AUC in bile to plasma withdrawn from portal vein in castrated pig at 0.2 mg/kg, iv by UPLC-tandem mass spectrometry; assay type: ADME, organism-based, Sus scrofa; design: dose 0.2 mg/kg, route intravenous; details: male, read-out: Ratio AUC
Summary of the method: (§1)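 Bile collected 0-6 h and weighed; portal and hepatic vein plasma sampled. Analytes quantified by UPLC-MS/MS (finasteride-d9 internal standard, SRM). Bile AUC divided by plasma AUC for each vein.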

[6] = Renal clearance in castrated pig at 0.2 mg/kg, iv by UPLC-tandem mass spectrometry; assay type: ADME, organism-based, Sus scrofa, Kidney; design: dose 0.2 mg/kg, route intravenous; details: male, in vivo
Summary of the method: (§2)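 Urine collected 0-360 min into a closed bag, weighed and frozen at -20°C. […] Doses: iv 0.2 mg/kg bolus via central vein catheter (n=3), or ij 0.8 mg/kg alone or 20 min after ij ketoconazole 10 mg/kg (n=5). Renal clearance derived from the amount excreted in urine over 0-6 h.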

[7] = Ratio of AUC in bile to plasma withdrawn from hepatic vein in castrated pig at 0.8 mg/kg administered as intrajejunal dose 20 mins after ketoconazole administration by UPLC-tandem mass spectrometry; assay type: ADME, organism-based, Sus scrofa; design: dose 0.8 mg/kg; details: male, read-out: Ratio AUC
Summary of the method: (§3)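 Bile collected 0-6 h and weighed; portal and hepatic vein plasma sampled. UPLC-MS/MS quantification against finasteride-d9 in SRM mode. Bile/plasma AUC ratio calculated per vein.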

[8] = Ratio of AUC in bile to plasma withdrawn from hepatic vein in castrated pig at 0.8 mg/kg administered as intrajejunal dose by UPLC-tandem mass spectrometry; assay type: ADME, organism-based, Sus scrofa; design: dose 0.8 mg/kg; details: male, read-out: Ratio AUC; summary of the method: as §3
Sus scrofa [9] = assay: Absorption rate constant in castrated pig plasma withdrawn from femoral vein at 0.8 mg/kg administered as intrajejunal dose 20 mins after ketoconazole administration by UPLC-tandem mass spectrometry; assay type: ADME, organism-based; design: dose 0.8 mg/kg; details: in vivo, other
Sus scrofa [10] = assay: Absorption rate constant in castrated pig plasma withdrawn from portal vein at 0.8 mg/kg administered as intrajejunal dose 20 mins after ketoconazole administration by UPLC-tandem mass spectrometry; assay type: ADME, organism-based; design: dose 0.8 mg/kg; details: in vivo, other
[11] = Cmax in castrated pig bile at 0.2 mg/kg, iv by UPLC-tandem mass spectrometry; assay type: ADME, organism-based, Sus scrofa; design: dose 0.2 mg/kg, route intravenous; details: male
[12] = Drug excretion in castrated pig urine assessed as omega-hydroxy finasteride metabolite formation by UPLC-tandem mass spectrometry; assay type: ADME, tissue-based, Sus scrofa
[13] = Renal clearance in castrated pig at 0.8 mg/kg, administered as intrajejunal dose by UPLC-tandem mass spectrometry; assay type: ADME, organism-based, Sus scrofa, Kidney; design: dose 0.8 mg/kg; details: male, in vivo; summary of the method: as §2
[14] = Biliary excretion in castrated pig assessed as fraction of the dose excreted at 0.8 mg/kg administered as intrajejunal dose 20 mins after ketoconazole administration measured during 6 hrs sampling by UPLC-tandem mass spectrometry; assay type: ADME, organism-based, Sus scrofa; design: dose 0.8 mg/kg; details: male, bile, read-out: Drug excretion
[15] = Apparent biliary clearance in castrated pig at 0.8 mg/kg administered as intrajejunal dose by UPLC-tandem mass spectrometry; assay type: ADME, organism-based, Sus scrofa, Bile; design: dose 0.8 mg/kg; details: in vivo, other
[16] = Biliary excretion in castrated pig assessed as fraction of the dose excreted at 0.8 mg/kg administered as intrajejunal dose measured during 6 hrs sampling by UPLC-tandem mass spectrometry; assay type: ADME, organism-based, Sus scrofa; design: dose 0.8 mg/kg; details: male, bile, read-out: Drug excretion
[17] = Drug excretion in castrated pig urine assessed as fraction of the dose excreted at 0.2 mg/kg, iv measured during 6 hrs sampling by UPLC-tandem mass spectrometry; assay type: ADME, organism-based, Sus scrofa; design: dose 0.2 mg/kg, route intravenous; details: male, read-out: Drug excretion
[18] = Cmax in castrated pig bile at 0.8 mg/kg administered as intrajejunal dose 20 mins after ketoconazole administration by UPLC-tandem mass spectrometry; assay type: ADME, organism-based, Sus scrofa; design: dose 0.8 mg/kg; details: male
Plasma [19] = assay: Drug metabolism in castrated pig plasma withdrawn from femoral vein assessed as omega-hydroxy finasteride metabolite formation by UPLC-tandem mass spectrometry; assay type: ADME, cell-free, Sus scrofa
Summary of the method: (§4)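 Plasma sampled 0-6 h from portal, hepatic and femoral veins. Analysed by acetonitrile precipitation with finasteride-d9 internal standard, then UPLC-MS/MS in SRM mode, m/z 389.41 → 271.94 for the ω-hydroxy metabolite.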

[20] = Tmax in castrated pig plasma withdrawn from portal vein at 0.8 mg/kg administered as intrajejunal dose 20 mins after ketoconazole administration by UPLC-tandem mass spectrometry; assay type: ADME, organism-based, Sus scrofa; design: dose 0.8 mg/kg; details: male
Summary of the method: (§5)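 Portal, hepatic and femoral vein plasma sampled over 6 h and assayed by UPLC-MS/MS. Tmax read directly from the profiles. Terminal t1/2 calculated as ln2/λz by non- or compartmental analysis; values below LLOQ after Cmax excluded.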

Sus scrofa [21] = assay: Absorption rate constant in castrated pig plasma withdrawn from portal vein at 0.8 mg/kg administered as intrajejunal dose by UPLC-tandem mass spectrometry; assay type: ADME, organism-based; design: dose 0.8 mg/kg; details: in vivo, other
[22] = Terminal half life in castrated pig plasma withdrawn from portal vein at 0.8 mg/kg administered as intrajejunal dose by UPLC-tandem mass spectrometry; assay type: ADME, organism-based, Sus scrofa; design: dose 0.8 mg/kg; details: male, read-out: beta t1/2 (converted); summary of the method: as §5
[23] = Renal clearance in castrated pig at 0.8 mg/kg, administered as intrajejunal dose 20 mins after ketoconazole administration by UPLC-tandem mass spectrometry; assay type: ADME, organism-based, Sus scrofa, Kidney; design: dose 0.8 mg/kg; details: male, in vivo; summary of the method: as §2
[24] = Drug excretion in castrated pig urine assessed as unchanged drug level at 0.8 mg/kg administered as intrajejunal dose measured during 6 hrs sampling by UPLC-tandem mass spectrometry; assay type: ADME, organism-based, Sus scrofa; design: dose 0.8 mg/kg; details: in vivo, other
[25] = Drug excretion in castrated pig urine assessed as unchanged drug level at 0.8 mg/kg administered as intrajejunal dose 20 mins after ketoconazole administration measured during 6 hrs sampling by UPLC-tandem mass spectrometry; assay type: ADME, organism-based, Sus scrofa; design: dose 0.8 mg/kg; details: in vivo, other
[26] = Ratio of AUC in bile to plasma withdrawn from hepatic vein in castrated pig at 0.2 mg/kg, iv by UPLC-tandem mass spectrometry; assay type: ADME, organism-based, Sus scrofa; design: dose 0.2 mg/kg, route intravenous; details: male, read-out: Ratio AUC; summary of the method: as §1
[27] = AUC (0 to 6 hrs) in castrated pig bile at 0.2 mg/kg, iv by UPLC-tandem mass spectrometry; assay type: ADME, organism-based, Sus scrofa; design: time < 6 hr, dose 0.2 mg/kg, route intravenous; details: male
[28] = Drug excretion in castrated pig urine assessed as fraction of the dose excreted at 0.8 mg/kg administered as intrajejunal dose measured during 6 hrs sampling by UPLC-tandem mass spectrometry; assay type: ADME, organism-based, Sus scrofa; design: dose 0.8 mg/kg; details: male, read-out: Drug excretion
[29] = Tmax in castrated pig plasma withdrawn from hepatic vein at 0.8 mg/kg administered as intrajejunal dose 20 mins after ketoconazole administration by UPLC-tandem mass spectrometry; assay type: ADME, organism-based, Sus scrofa; design: dose 0.8 mg/kg; details: male; summary of the method: as §5
[30] = Biliary excretion in castrated pig assessed as fraction of the dose excreted at 0.2 mg/kg, iv measured during 6 hrs sampling by UPLC-tandem mass spectrometry; assay type: ADME, organism-based, Sus scrofa; design: dose 0.2 mg/kg, route intravenous; details: male, bile, read-out: Drug excretion
[31] = Drug excretion in castrated pig bile assessed as omega-hydroxy finasteride metabolite formation by UPLC-tandem mass spectrometry; assay type: ADME, tissue-based, Sus scrofa
Plasma [32] = assay: Drug metabolism in castrated pig plasma withdrawn from portal vein assessed as omega-hydroxy finasteride metabolite formation by UPLC-tandem mass spectrometry; assay type: ADME, cell-free, Sus scrofa; summary of the method: as §4
[33] = Terminal half life in castrated pig plasma withdrawn from hepatic vein at 0.8 mg/kg administered as intrajejunal dose 20 mins after ketoconazole administration by UPLC-tandem mass spectrometry; assay type: ADME, organism-based, Sus scrofa; design: dose 0.8 mg/kg; details: male, read-out: beta t1/2 (converted); summary of the method: as §5
[34] = Tmax in castrated pig plasma withdrawn from hepatic vein at 0.8 mg/kg administered as intrajejunal dose by UPLC-tandem mass spectrometry; assay type: ADME, organism-based, Sus scrofa; design: dose 0.8 mg/kg; details: male; summary of the method: as §5

## CC(C)(C)NC(=O)[C@H]1CC[C@H]2[C@@H]3CC[C@H]4NC(=O)C=C[C@]4(C)[C@H]3CC[C@]12C [FINASTERIDE]
[1]
  Cmax: 1300 nM
[2]
  dose excreted: 0.08%
[3]
  AUC(0-t) at 6 h: 2.5 µM·h
[4]
  AUC(0-t) at 6 h: 4.2 µM·h
[5]
  Kp: 0.9
[6]
  CL renal: 14.4 mL/day/kg
[7]
  Kp at 20 min: 6
[8]
  Kp: 14
Sus scrofa [9]
  ka: 3 h⁻¹
Sus scrofa [10]
  ka: 29 h⁻¹
[11]
  Cmax: 500 nM
[12]
  Drug excretion: metabolite_not_detected
[13]
  CL renal: 7.2 mL/day/kg
[14]
  dose excreted: 0.18%
[15]
  CL(app): 13 mL/day/kg
[16]
  dose excreted at 6 h: 0.09%
[17]
  dose excreted at 6 h: 0.12%
[18]
  Cmax: 2000 nM
Plasma [19]
  Drug metabolism: metabolite_not_detected
[20]
  Tmax: 18 min
Sus scrofa [21]
  ka: 19 h⁻¹
[22]
  half-life: 90 min
[23]
  CL renal at 20 min: 8.64 mL/day/kg
[24]
  Ae: 0.01 µmol
[25]
  Ae: 0.04 µmol
[26]
  Kp: 7
[27]
  AUC(0-t) at 6 h: 1.1 µM·h
[28]
  dose excreted at 6 h: 0.02%
[29]
  Tmax: 1 h
[30]
  dose excreted at 6 h: 0.19%
[31]
  Drug excretion: metabolite_not_detected
Plasma [32]
  Drug metabolism: metabolite_not_detected
[33]
  half-life: 216 min
[34]
  Tmax: 30 min
